Source: ChEMBL document CHEMBL1139993, “Synthesis of sialic acid derivatives as ligands for the myelin-associated glycoprotein (MAG)” (Bioorg Med Chem, 2007)

target: T1, Myelin-associated glycoprotein (Homo sapiens) (UniProt P20916); experiment: Inhibition of MAG N-terminal three domains expressed in CHO cells relative to Gal-beta-(1-3)-GalNAc-OSE; type: cell-based
T1 sequence (whole entry): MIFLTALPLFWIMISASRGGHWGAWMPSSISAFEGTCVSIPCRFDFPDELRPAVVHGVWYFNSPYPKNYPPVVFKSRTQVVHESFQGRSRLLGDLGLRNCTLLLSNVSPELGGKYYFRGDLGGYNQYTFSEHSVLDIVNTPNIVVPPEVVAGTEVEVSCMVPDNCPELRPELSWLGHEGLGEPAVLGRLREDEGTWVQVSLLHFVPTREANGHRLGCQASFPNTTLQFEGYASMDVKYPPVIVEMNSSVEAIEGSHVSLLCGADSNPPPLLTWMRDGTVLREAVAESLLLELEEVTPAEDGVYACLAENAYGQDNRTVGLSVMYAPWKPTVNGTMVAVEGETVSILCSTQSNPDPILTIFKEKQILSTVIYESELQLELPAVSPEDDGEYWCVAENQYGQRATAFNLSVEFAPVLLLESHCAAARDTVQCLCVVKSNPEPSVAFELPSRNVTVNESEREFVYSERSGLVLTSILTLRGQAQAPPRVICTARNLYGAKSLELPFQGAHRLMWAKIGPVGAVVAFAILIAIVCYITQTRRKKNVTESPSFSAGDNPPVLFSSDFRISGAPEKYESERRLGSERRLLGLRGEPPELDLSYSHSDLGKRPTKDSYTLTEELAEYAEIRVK
Procedure, shortened: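 Fc-MAG_d1–3 fusion (N-terminal three MAG domains plus human IgG Fc) was expressed in CHO cells and protein A-agarose purified, then precomplexed with alkaline phosphatase-labelled anti-Fc antibody. It was added to plates with immobilized Neu5Ac plus inhibitor, incubated overnight at 4 °C, and washed. Bound protein was read as initial rate of fluorescein release from fluorescein diphosphate. IC50 was taken from at least eight concentrations.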

| Compound | Activity |
| --- | --- |
| CC(=O)N[C@H]1[C@H]([C@@H](O)[C@H](O)CNC(=O)c2ccc([N+](=O)[O-])cc2)O[C@@](OCc2ccccc2)(C(=O)O)C[C@@H]1O | 414 |
| CC(=O)N[C@H]1[C@H]([C@@H](O)[C@H](O)CNC(=O)c2ccccc2)O[C@@](OCc2ccccc2)(C(=O)O)C[C@@H]1O | 690 |
| CC(=O)N[C@H]1[C@@H]([C@H](O)[C@H](O)CNC(=O)c2ccc(-c3ccccc3)cc2)O[C@@](OCc2ccccc2)(C(=O)O)C[C@@H]1O | 191 |
| CC(=O)N[C@@H]1[C@@H]([C@@H](O)[C@H](O)CNC(=O)c2ccc(C)cc2)O[C@@](OCc2ccccc2)(C(=O)O)C[C@@H]1O | 806 |
| CC(=O)N[C@H]1[C@@H]([C@H](O)[C@H](O)CNC(=O)c2ccccc2-c2ccccc2)O[C@@](OCc2ccccc2)(C(=O)O)C[C@@H]1O | 75 |
| CCCCCCCCCC(=O)NC[C@@H](O)[C@H](O)[C@@H]1O[C@@](OCc2ccccc2)(C(=O)O)C[C@H](O)[C@H]1NC(C)=O | 12 |
| CC(=O)N[C@H]1[C@H]([C@@H](O)[C@H](O)CNC(=O)c2ccc(C(F)(F)F)cc2)O[C@@](OCc2ccccc2)(C(=O)O)C[C@@H]1O | 207 |
| CC(=O)N[C@H]1[C@H]([C@@H](O)[C@H](O)CNC(=O)c2ccc(Cl)cc2Cl)O[C@@](OCc2ccccc2)(C(=O)O)C[C@@H]1O | 35 |
| CC(=O)N[C@H]1[C@H]([C@@H](O)[C@H](O)CNC(=O)c2ccc(Cl)cc2)O[C@@](OCc2ccccc2)(C(=O)O)C[C@@H]1O | 1070 |
| CC(=O)N[C@H]1[C@H]([C@@H](O)[C@H](O)CNC(=O)c2cccc(Cl)c2)O[C@@](OCc2ccccc2)(C(=O)O)C[C@@H]1O | 483 |
| CC(=O)N[C@H]1[C@H]([C@@H](O)[C@H](O)CNC(=O)c2ccc(Cl)c(Cl)c2)O[C@@](OCc2ccccc2)(C(=O)O)C[C@@H]1O | 690 |
| COc1ccc(C(=O)NC[C@@H](O)[C@H](O)[C@@H]2O[C@@](OCc3ccccc3)(C(=O)O)C[C@H](O)[C@H]2NC(C)=O)cc1 | 290 |
| CC(=O)N[C@H]1[C@H]([C@@H](O)[C@H](O)CNC(=O)c2cc(=O)[nH]c(=O)[nH]2)O[C@@](OCc2ccccc2)(C(=O)O)C[C@@H]1O | 6.7 |

Second part, the compound after the results:

| Activity | Compound |
| --- | --- |
| 0.05 | CC(=O)N[C@H]1[C@H]([C@@H](O)[C@H](O)CN=[N+]=[N-])O[C@@](OCc2ccccc2)(C(=O)O)C[C@@H]1O |
| 8.6 | CCCC(=O)NC[C@@H](O)[C@H](O)[C@@H]1O[C@@](OCc2ccccc2)(C(=O)O)C[C@H](O)[C@H]1NC(C)=O |
| 2.8 | CC(=O)N[C@H]1[C@H]([C@@H](O)[C@H](O)COCc2ccccc2)O[C@@](OCc2ccccc2)(C(=O)O)C[C@@H]1O |
| 12 | CCCCCC(=O)NC[C@@H](O)[C@H](O)[C@@H]1O[C@@](OCc2ccccc2)(C(=O)O)C[C@H](O)[C@H]1NC(C)=O |
| 0.62 | CC(=O)N[C@H]1[C@H]([C@@H](O)[C@H](O)CO)O[C@@](OCc2ccccc2)(C(=O)O)C[C@@H]1O |

target: T1, Myelin-associated glycoprotein (Homo sapiens); experiment: Inhibition of MAG N-terminal three domains expressed in CHO cells at 20 mM

| inhibition [%] | Compound |
| --- | --- |
| < 50 | CC(=O)N[C@H]1[C@H]([C@@H](O)[C@H](O)CO)O[C@](OCc2ccccc2)(C(=O)O)C[C@@H]1O |
